Results on 23 compounds are retold here after ChEMBL document CHEMBL1129403, “Analogs of 3-hydroxy-1H-1-benzazepine-2,5-dione: structure-activity relationship at N-methyl-D-aspartate receptor glycine sites” (J Med Chem, 1996).

In assay [1] the target is T1, Glutamate receptor ionotropic, AMPA (Rattus norvegicus) (UniProt P19491+P19492+P19493+P19490). Kind of assay: Inhibition of AMPA(glutamate) preferring non-NMDA receptors was measured in oocytes expressing rat brain poly(A)+ RNA. Number of cells examined are 3. It is filed as functional, cell-based. Conditions: Oocyte. The method, boiled down:
(§1)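 Oocytes injected with rat cerebral cortex poly(A)+ RNA, two-electrode voltage clamp. Currents elicited by 10 µM AMPA. Kb derived from partial concentration-inhibition curves by generalized Cheng-Prusoff, using AMPA EC50 5.89 µM and slope 1.96.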

Assay [2] concerns the target T2, Glutamate NMDA receptor (Rattus norvegicus) (UniProt P35439+Q00959+Q00960+Q00961+Q62645+Q8VHN2+Q9R1M7). Kind of assay: Inhibition of NMDA(glycine) receptors was measured in oocytes expressing cloned rat brain receptor subunits (NR1a/2C). Number of cells examined are 4. Format: functional, cell-based. The conditions noted are these: Oocyte.
Assay [3] deals with Glutamate NMDA receptor. As to the kind of experiment: Inhibition of [3H]5,7-dichlorokynurenic acid(DCKA) binding to N-methyl-d-aspartate receptors(NMDA) of rat brain cortical membranes. Format: cell membranes, Membrane. An outline of the steps:
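[³H]DCKA (15-20 nM) incubated with well-washed rat cortical membranes and nine concentrations (up to 100 µM) in 50 mM HEPES-KOH, pH 7.5, for 30 min on ice. Reaction stopped by filtration and filter-bound radioactivity counted by liquid scintillation. IC50 taken from a sigmoidal fit.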

Assay [4] can be described thus: Ratio of binding affinities of NMDA / AMPA. The method, boiled down:
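Steady-state selectivity index: Kb AMPA divided by Kb NMDA, with both Kb values taken from oocyte recordings.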

In assay [5] the target is T1, Glutamate receptor ionotropic, AMPA (Rattus norvegicus). Kind of assay: Inhibition of AMPA(glutamate) preferring non-NMDA receptors was measured in cultured rat cortical neurons. Number of cells examined are 2.
The target of assay [6] is Glutamate NMDA receptor. As to the kind of experiment: Compound was tested for inhibition of [3H]MK-801 binding to N-methyl-d-aspartate receptors(NMDA) of rat brain cortical membranes. It is filed as cell membranes, Membrane. An outline of the steps: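 [³H]MK801 displacement in rat brain cortical membranes, run by a previously described method. Compounds with IC50 < 300 µM were counted as potential NMDA antagonists.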

For assay [7], the target named is AMPA receptor (Rattus norvegicus). As to the kind of experiment: Inhibition of AMPA(glutamate) preferring non-NMDA receptors was measured in oocytes expressing rat brain poly(A)+ RNA. Number of cells examined are 6. Conditions: Oocyte.
The test system of another assay is Mus musculus. As to the kind of experiment: In vivo potency in mouse maximum electroshock-inducedseizure after i.v. administration. Format: functional. The conditions noted are these: iv.
In assay [8] the target is T2, Glutamate NMDA receptor (Rattus norvegicus). Kind of assay: Inhibition of NMDA(glycine) receptors was measured in oocytes expressing cloned rat brain receptor subunits (NR1a/2C). Number of cells examined are 2. It is filed as functional, cell-based. The conditions noted are these: Oocyte.
In assay [9] the target is T1, Glutamate receptor ionotropic, AMPA (Rattus norvegicus). As to the kind of experiment: Inhibition of AMPA(glutamate) preferring non-NMDA receptors was measured in oocytes expressing rat brain poly(A)+ RNA. Number of cells examined are 5. It is filed as functional, cell-based. The conditions noted are these: Oocyte. An outline of the steps:
as §1

The target in assay [10] is T2, Glutamate NMDA receptor (Rattus norvegicus). Kind of assay: Inhibition of NMDA(glycine) receptors was measured in oocytes expressing cloned rat brain receptor subunits (NR1a/2C). Number of cells examined are 7. It is filed as functional, cell-based. The conditions noted are these: Oocyte.
Assay [11] addresses T1, Glutamate receptor ionotropic, AMPA (Rattus norvegicus). Kind of assay: Inhibition of AMPA(glutamate) preferring non-NMDA receptors was measured in cultured rat cortical neurons. Number of cells examined are 8.
The target is the same in assay [12]. As to the kind of experiment: Inhibition of AMPA(glutamate) preferring non-NMDA receptors was measured in oocytes expressing rat brain poly(A)+ RNA. Number of cells examined are 4. It is filed as functional, cell-based. Conditions: Oocyte. An outline of the steps: as §1
The target in assay [13] is T2, Glutamate NMDA receptor (Rattus norvegicus). Kind of assay: Inhibition of NMDA(glycine) receptors was measured in oocytes expressing cloned rat brain receptor subunits (NR1a/2C). Number of cells examined are 3. Conditions: Oocyte. It is filed as functional, cell-based.
The target of assay [14] is T1, Glutamate receptor ionotropic, AMPA (Rattus norvegicus). As to the kind of experiment: Inhibition of AMPA(glutamate) preferring non-NMDA receptors was measured in cultured rat cortical neurons. Number of cells examined are 3.

“And” between values parts separate entries of the source, which are not always exact repeats. Equal values may be shown once. A value given as a limit tells only on which side of the number the result lay.

For `O=c1cc(O)c2ccccc2[nH]c1=O`, the values for the Kb in assay [1], in [2] and in assay [5] were 42 µM, 1.3 µM and 65 µM, respectively. Moreover, the IC50 (in general, the concentration that gives 50% inhibition) at Glutamate NMDA receptor [3] came out at 0.83 µM. The Ratio in assay [4] is 32.
As for `CCc1ccc2c(O)cc(=O)c(=O)[nH]c2c1`, the concentration for half-maximal inhibition (IC50) on Glutamate NMDA receptor [3] was 5.1 µM.
With `Cc1ccc(C)c2c(O)cc(=O)c(=O)[nH]c12`, the IC50 on Glutamate NMDA receptor [6] is > 300 µM.
In the case of `O=c1cc(O)c2ccc(Br)cc2[nH]c1=O`, the Kb in assay [2] was determined as 0.026 µM; in assay [7], 2.7 µM. On Glutamate NMDA receptor [3], this compound yielded an IC50 of 0.079 µM. For the same compound, the Ratio in assay [4] amounted to 100.
Turning to `Cc1cc(C)c2c(O)cc(=O)c(=O)[nH]c2c1`, in the assay with Mus musculus, the ED50 (in general, the midpoint of the dose-response relation) was 3.9 mg/kg. At Glutamate NMDA receptor [3], the IC50 is 0.3 µM.
Take `O=c1cc(O)c(=O)c2ccccc2[nH]1`: in [8], the Kb is > 55 µM. Further, on Glutamate NMDA receptor [3], the IC50 was > 100 µM.
Take `O=C(Nc1ccc2[nH]c(=O)c(=O)cc(O)c2c1)C(F)(F)F`: the IC50 at Glutamate NMDA receptor [6] was > 300 µM.
Regarding `Cc1cc2[nH]c(=O)c(O)cc(=O)c2c(C)c1[N+](=O)[O-]`, at Glutamate NMDA receptor [3], the IC50 is 2.2 µM. That is a single-digit micromolar value.
As for `O=c1cc(O)c2ccc(Cl)cc2[nH]c1=O`, the Kb in [9] turned out to be 2 µM; in [10] it was 0.026 µM; in assay [11], 10 µM. The compound also registered an ED50 in the assay on Mus musculus of 13 mg/kg. Besides, the IC50 at Glutamate NMDA receptor [3] amounted to 0.013 µM. Moreover, in assay [4], the Ratio is 77.
For `Cc1cccc2[nH]c(=O)c(O)cc(=O)c12`, at Glutamate NMDA receptor [3], the IC50 turned out to be 13 µM.
As to `O=c1ccc(=O)c2ccccc2[nH]1`, at Glutamate NMDA receptor [6], the IC50 was > 300 µM.
Still for that read-out and setting: for `[N-]=[N+]=Nc1ccc2[nH]c(=O)c(=O)cc(O)c2c1` the value was > 300 µM.
Take `CC(=O)Nc1ccc2[nH]c(=O)c(O)cc(=O)c2c1`: the IC50 at Glutamate NMDA receptor [3] was > 100 µM.
With `Cc1cccc2c(O)cc(=O)c(=O)[nH]c12`, the IC50 at Glutamate NMDA receptor [6] is > 300 µM.
Take `O=c1cc(O)c2cc(Br)ccc2[nH]c1=O`: at Glutamate NMDA receptor [6], the IC50 was > 300 µM.
With `O=c1cc(O)c2cc([N+](=O)[O-])ccc2[nH]c1=O`, the IC50 at Glutamate NMDA receptor [3] was 12 µM. This lies in the double-digit micromolar range.
As for `O=c1cc(O)c2ccc(F)cc2[nH]c1=O`, the Kb in assay [12] worked out at 5.3 µM; in assay [13], 0.21 µM. For the same compound, the IC50 on Glutamate NMDA receptor [3] was determined as 0.49 µM. Further, the Ratio in [4] was determined as 25.
Consider `Cc1ccc2c(O)cc(=O)c(=O)[nH]c2c1`, for which the Kb in assay [12] is 9.9 µM; in assay [13] it was 0.25 µM and 0.47 µM; in assay [14] it was 6.4 µM. Moreover, the IC50 at Glutamate NMDA receptor [3] is 0.13 µM. In [4], the Ratio is 40.
For `Cc1cc2[nH]c(=O)c(O)cc(=O)c2cc1C`, the Kb in [12] turned out to be 3.8 µM; in assay [2], 0.086 µM. In the assay on Mus musculus, this compound had an ED50 of 6.3 mg/kg. The compound also displayed an IC50 on Glutamate NMDA receptor [3] of 0.24 µM. For the same compound, the Ratio in assay [4] turned out to be 44.
Consider `Cc1ccc2[nH]c(=O)c(O)cc(=O)c2c1C`, for which the IC50 at Glutamate NMDA receptor [6] was > 300 µM.
On to `O=Nc1c(O)c2ccccc2[nH]c(=O)c1=O`, for which the IC50 at Glutamate NMDA receptor [6] is > 300 µM.
`Cc1c[nH]c(=O)c(O)cc1=O`: the IC50 on Glutamate NMDA receptor [6] was > 300 µM.
Regarding `Cc1cc(C)c2[nH]c(=O)c(O)cc(=O)c2c1`, the IC50 at Glutamate NMDA receptor [6] is > 300 µM.
